Measurements from PMC3480199 (Journal of medicinal chemistry, 2012).
pIC50: −log10 of the molar value.

The compounds below were run on MDR1-MDCKII cells (assay: MDR1-MDCKII assay). Conditions: 3 μM.

| AQ (typical control value) | Compound |
| --- | --- |
| > 0.5 | CC(C)CN(C[C@@H](O)[C@H](Cc1ccccc1)NC(=O)O[C@H]1CCOC1)S(=O)(=O)c1ccc(N)cc1 [Amprenavir] |

What follows are compounds tested on CRL-8155 human lymphoblast cell line (assay: Mammalian cell growth inhibition assay). Conditions: CRL8155, 48 h, read-out: CRL-8155 IC50.
Format: cell-based

| Compound | pIC50 |
| --- | --- |
| O=C(NCCCNCc1cc(Cl)cc(Cl)c1)Nc1ccccc1 [Compound 2, 1-(3-(3,5-Dichlorobenzylamino)propyl)-3-phenylurea] | 4.92 |
| COc1cc(Cl)cc(CNCCCNC(=O)Nc2ccccc2)c1 [Compound 4] | 4.70 |
| O=C(NCCCNCc1cc(Cl)cc(Cl)c1)Nc1ccccc1O [Compound 16] | < 4.70 |
| O=C(NCCCNCc1cc(Cl)cc(Cl)c1)Nc1cccc(O)c1 [Compound 17] | 4.92 |
| O=C(NCCCNCc1cc(Cl)cc(Cl)c1)Nc1cccc(F)c1 [Compound 18] | 4.36 |
| O=C(NCCCNCc1cc(Cl)cc(Cl)c1)Nc1ccsc1 [Compound 26, 1-[3-(3,5-Dichloro-benzylamino)-propyl]-3-thiophen-3-yl-urea] | 4.92 |
| COc1cc(Cl)cc(CNCCCNC(=O)Nc2ccsc2)c1 [Compound 27, 1-[3-(3-Chloro-5-methoxy-benzylamino)-propyl]-3-thiophen-3-yl-urea] | 4.66 |
| O=C(NCCCNCc1cc(Cl)cc(Cl)c1)Nc1cccs1 [Compound 28] | 5.02 |

What follows are compounds tested against T1, human mitochondrial MetRS (Homo sapiens, UniProt Q96GW9) (assay: Human mitochondrial methionyl-tRNA synthetase aminoacylation assay). Conditions: not given.
T1 sequence (Q96GW9 30-593): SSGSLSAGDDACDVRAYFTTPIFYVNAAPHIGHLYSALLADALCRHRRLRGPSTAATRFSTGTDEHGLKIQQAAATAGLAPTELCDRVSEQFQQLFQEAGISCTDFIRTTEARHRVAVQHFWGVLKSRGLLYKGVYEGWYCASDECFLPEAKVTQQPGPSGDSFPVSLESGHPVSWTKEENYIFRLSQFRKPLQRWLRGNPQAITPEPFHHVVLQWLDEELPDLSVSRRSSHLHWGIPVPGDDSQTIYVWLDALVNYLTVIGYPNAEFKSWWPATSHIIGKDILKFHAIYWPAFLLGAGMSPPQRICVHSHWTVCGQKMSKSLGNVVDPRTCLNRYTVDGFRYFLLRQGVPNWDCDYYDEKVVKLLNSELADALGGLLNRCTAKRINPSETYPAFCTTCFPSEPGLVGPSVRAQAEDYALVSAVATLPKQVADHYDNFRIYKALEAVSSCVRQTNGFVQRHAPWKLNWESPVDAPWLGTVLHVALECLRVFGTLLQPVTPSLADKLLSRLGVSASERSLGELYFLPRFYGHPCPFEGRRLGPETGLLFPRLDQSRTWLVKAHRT
Format: biochemical
How it was run: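 Recombinant enzyme (20 nM) preincubated 15 min with 12 serial two-fold dilutions of test compound in 50 mM Tris-HCl pH 8.0, 2.5 mM MgCl2, 2.5 mM KCl, 0.2 mM spermine, 0.2 mg/mL BSA, 2.5 mM DTT, 1 U/mL pyrophosphatase. Started with 200 μg/mL E. coli tRNA, 2.5 mM ATP, 250 nM [3H]methionine; 120 min, 37°C. Filtered, TCA-washed, scintillation-counted in quadruplicate; IC50 by sigmoidal nonlinear regression.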

| Compound | pIC50 |
| --- | --- |
| O=C(NCCCNCc1cc(Cl)cc(Cl)c1)Nc1ccccc1 [Compound 2, 1-(3-(3,5-Dichlorobenzylamino)propyl)-3-phenylurea] | < 5.00 |
| O=C(NCCCNCc1cc(Cl)cc(Cl)c1)Nc1ccccc1O [Compound 16] | 5.43 |
| O=C(NCCCNCc1cc(Cl)cc(Cl)c1)Nc1cccc(F)c1 [Compound 18] | 5.37 |
| O=C(NCCCNCc1cc(Cl)cc(Cl)c1)Nc1ccsc1 [Compound 26, 1-[3-(3,5-Dichloro-benzylamino)-propyl]-3-thiophen-3-yl-urea] | 5.36 |

The remaining lines, values ahead:

| pIC50 | Compound |
| --- | --- |
| 5.08 | COc1cc(Cl)cc(CNCCCNC(=O)Nc2ccccc2)c1 [Compound 4] |
| 5.27 | O=C(NCCCNCc1cc(Cl)cc(Cl)c1)Nc1cccc(O)c1 [Compound 17] |
| 5.18 | COc1cc(Cl)cc(CNCCCNC(=O)Nc2ccsc2)c1 [Compound 27, 1-[3-(3-Chloro-5-methoxy-benzylamino)-propyl]-3-thiophen-3-yl-urea] |
| 5.51 | O=C(NCCCNCc1cc(Cl)cc(Cl)c1)Nc1cccs1 [Compound 28] |

Same assay, conditions: human mitochondrial MetRS IC50 over T. brucei MetRS IC50

| Selectivity Index Human IC50 / T. brucei IC50 | Compound |
| --- | --- |
| >175 | O=C(NCCCNCc1cc(Cl)cc(Cl)c1)Nc1ccccc1 [Compound 2, 1-(3-(3,5-Dichlorobenzylamino)propyl)-3-phenylurea] |

Each compound was assayed on T. brucei rhodesiense (assay: Efficacy studies in mice). Conditions: 50 mg/kg oral every 12 h for 4 days.
Format: in vivo

| Compound | Extension of survival | Toxicity in treated mice |
| --- | --- | --- |
| O=C(NCCCNCc1cc(Cl)cc(Cl)c1)Nc1ccsc1 [Compound 26, 1-[3-(3,5-Dichloro-benzylamino)-propyl]-3-thiophen-3-yl-urea] | 1 days | No toxicity |

What follows are compounds tested on MDR1-MDCKII cells (assay: not given). Conditions: dog, MDCK-MDR1, 60 min, 3 μM.

| AQ (typical control value) | Compound |
| --- | --- |
| < 0.5 | CC(C)NCC(O)COc1cccc2ccccc12 (stereo not shown) [Propranolol] |

These compounds were tested on T. brucei cells (assay: Protein synthesis inhibition assay). Conditions: 4 h, concentrations 1 to 16 times the 48 hour EC50.
Format: cell-based, Trypanosoma brucei
How it was run: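 Mid-log bloodstream-form T. brucei (5×10^5 cells/well) in HMI-9 medium, given test compound in triplicate and preincubated 15 min, with a no-drug control on each plate. Cells cultured with 3H-histidine; filters counted by scintillation.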

| Compound | Incorporation of 3H-amino acid into proteins |
| --- | --- |
| Oc1cc(NCCCNCc2cc(Cl)cc(Cl)c2)nc2ccccc12 [Compound 1] | dose dependent decrease |
| O=C(NCCCNCc1cc(Cl)cc(Cl)c1)Nc1ccsc1 [Compound 26, 1-[3-(3,5-Dichloro-benzylamino)-propyl]-3-thiophen-3-yl-urea] | dose dependent decrease |
| NCCCC(N)(C(=O)O)C(F)F (stereo not shown) [DFMO, difluoromethylornithine] | did not result in a dose dependent decrease |
| C[C@@H]1C[C@@H]([C@H](O)CC2CC(=O)NC(=O)C2)C(=O)[C@@H](C)C1 [cycloheximide] | dose dependent decrease |
